Results from ChEMBL document CHEMBL1681705, “Optimisation of ITK inhibitors through successive iterative design cycles” (Bioorg Med Chem Lett, 2011).

Key:
[1] = biological target: Epidermal growth factor receptor (Homo sapiens) (UniProt P00533); experiment: Inhibition of EGFR at 1 uM; values are per cent of control
[2] = biological target: Tyrosine-protein kinase SYK (Homo sapiens) (UniProt P43405); experiment: Inhibition of Syk at 1 uM
[3] = biological target: T1, Tyrosine-protein kinase JAK3 (Homo sapiens) (UniProt P52333); experiment: Inhibition of JAK3 at 1 uM
T1 sequence (whole entry): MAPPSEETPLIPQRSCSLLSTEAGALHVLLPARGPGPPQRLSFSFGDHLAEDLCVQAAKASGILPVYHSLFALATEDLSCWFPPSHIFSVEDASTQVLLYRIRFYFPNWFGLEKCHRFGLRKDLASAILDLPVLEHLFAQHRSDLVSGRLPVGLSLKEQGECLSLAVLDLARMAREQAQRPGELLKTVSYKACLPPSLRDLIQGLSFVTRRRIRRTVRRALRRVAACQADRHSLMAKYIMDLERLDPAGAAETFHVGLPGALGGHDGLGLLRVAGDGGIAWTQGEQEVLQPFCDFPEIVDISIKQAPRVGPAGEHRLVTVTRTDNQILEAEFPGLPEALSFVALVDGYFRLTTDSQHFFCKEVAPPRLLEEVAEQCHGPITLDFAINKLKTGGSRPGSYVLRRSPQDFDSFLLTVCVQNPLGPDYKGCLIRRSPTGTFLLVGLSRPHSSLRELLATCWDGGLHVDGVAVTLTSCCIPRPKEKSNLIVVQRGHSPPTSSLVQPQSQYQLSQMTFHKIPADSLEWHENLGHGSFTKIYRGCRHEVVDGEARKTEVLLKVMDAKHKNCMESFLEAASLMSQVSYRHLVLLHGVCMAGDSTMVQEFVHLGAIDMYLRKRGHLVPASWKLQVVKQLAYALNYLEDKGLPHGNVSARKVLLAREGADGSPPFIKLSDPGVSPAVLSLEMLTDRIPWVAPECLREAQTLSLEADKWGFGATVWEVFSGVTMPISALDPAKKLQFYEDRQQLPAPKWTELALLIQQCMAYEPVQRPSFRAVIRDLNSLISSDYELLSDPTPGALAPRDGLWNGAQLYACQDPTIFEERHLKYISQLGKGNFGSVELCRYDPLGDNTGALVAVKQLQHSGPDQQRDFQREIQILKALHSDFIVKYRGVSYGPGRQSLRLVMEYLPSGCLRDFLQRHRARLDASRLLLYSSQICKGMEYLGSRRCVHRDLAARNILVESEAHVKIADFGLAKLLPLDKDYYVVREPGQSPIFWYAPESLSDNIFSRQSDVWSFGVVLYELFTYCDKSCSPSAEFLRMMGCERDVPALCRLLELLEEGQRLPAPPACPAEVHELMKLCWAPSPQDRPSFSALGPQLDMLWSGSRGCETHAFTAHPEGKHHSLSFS
Outline: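 Each selected inhibitor was tested at two concentrations, 0.1 and 1.0 micromolar. Values are reported as inhibition at each concentration.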

[4] = biological target: Glycogen synthase kinase-3 beta (Homo sapiens) (UniProt P49841); experiment: Inhibition of GSK3-beta at 1 uM; values are per cent of control
Glycogen synthase kinase-3 beta (Homo sapiens), sequence (P49841 whole entry, looked up): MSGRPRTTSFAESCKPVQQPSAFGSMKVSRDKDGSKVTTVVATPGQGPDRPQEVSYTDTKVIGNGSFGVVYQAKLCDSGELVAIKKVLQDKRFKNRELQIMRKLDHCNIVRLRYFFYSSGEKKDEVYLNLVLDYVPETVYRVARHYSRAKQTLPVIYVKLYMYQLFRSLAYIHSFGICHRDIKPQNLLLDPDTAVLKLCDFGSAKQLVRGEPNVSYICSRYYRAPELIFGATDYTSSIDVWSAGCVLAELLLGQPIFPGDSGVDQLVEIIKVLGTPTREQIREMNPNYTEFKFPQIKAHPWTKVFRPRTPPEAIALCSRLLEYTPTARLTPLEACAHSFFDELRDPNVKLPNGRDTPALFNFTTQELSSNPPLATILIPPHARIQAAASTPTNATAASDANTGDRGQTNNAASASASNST

[5] = biological target: Tyrosine-protein kinase BTK (Homo sapiens) (UniProt Q06187); experiment: Inhibition of BTK at 1 uM; values are per cent of control
Tyrosine-protein kinase BTK (Homo sapiens), sequence (Q06187 whole entry): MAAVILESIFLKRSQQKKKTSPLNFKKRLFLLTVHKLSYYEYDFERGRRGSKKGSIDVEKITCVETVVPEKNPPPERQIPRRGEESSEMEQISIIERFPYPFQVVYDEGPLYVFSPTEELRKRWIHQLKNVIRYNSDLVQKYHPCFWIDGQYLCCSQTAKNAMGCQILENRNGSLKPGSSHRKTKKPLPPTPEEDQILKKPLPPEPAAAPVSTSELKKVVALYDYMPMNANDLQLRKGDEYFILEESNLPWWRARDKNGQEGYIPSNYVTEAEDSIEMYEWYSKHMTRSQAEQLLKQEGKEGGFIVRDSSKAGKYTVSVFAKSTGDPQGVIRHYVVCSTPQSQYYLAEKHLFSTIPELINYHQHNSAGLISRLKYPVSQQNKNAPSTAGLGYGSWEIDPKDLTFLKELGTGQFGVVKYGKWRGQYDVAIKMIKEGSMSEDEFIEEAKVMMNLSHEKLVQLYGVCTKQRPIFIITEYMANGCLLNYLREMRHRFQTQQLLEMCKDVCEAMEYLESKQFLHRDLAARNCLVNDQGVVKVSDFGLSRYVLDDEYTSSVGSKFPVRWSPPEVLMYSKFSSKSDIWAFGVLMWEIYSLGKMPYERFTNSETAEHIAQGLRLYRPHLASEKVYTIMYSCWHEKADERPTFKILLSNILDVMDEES

[6] = biological target: Mitogen-activated protein kinase 14 (Homo sapiens) (UniProt Q16539); experiment: Inhibition of SAPK2a at 1 uM
Mitogen-activated protein kinase 14 (Homo sapiens), sequence (Q16539 whole entry): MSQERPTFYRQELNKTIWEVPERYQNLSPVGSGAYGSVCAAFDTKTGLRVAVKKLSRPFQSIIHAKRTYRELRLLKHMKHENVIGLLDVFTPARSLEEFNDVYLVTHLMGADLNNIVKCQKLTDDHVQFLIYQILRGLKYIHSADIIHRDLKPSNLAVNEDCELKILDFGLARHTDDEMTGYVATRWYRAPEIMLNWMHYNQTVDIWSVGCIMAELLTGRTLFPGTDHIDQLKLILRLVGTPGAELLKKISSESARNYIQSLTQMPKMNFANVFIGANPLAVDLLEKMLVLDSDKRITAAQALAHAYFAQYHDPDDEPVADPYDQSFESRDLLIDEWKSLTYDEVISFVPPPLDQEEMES

[7] = biological target: T2, Serine/threonine-protein kinase Nek2 (Homo sapiens) (UniProt P51955); experiment: Inhibition of NEK2 at 0.1 uM; values are per cent of control
T2 sequence (whole entry): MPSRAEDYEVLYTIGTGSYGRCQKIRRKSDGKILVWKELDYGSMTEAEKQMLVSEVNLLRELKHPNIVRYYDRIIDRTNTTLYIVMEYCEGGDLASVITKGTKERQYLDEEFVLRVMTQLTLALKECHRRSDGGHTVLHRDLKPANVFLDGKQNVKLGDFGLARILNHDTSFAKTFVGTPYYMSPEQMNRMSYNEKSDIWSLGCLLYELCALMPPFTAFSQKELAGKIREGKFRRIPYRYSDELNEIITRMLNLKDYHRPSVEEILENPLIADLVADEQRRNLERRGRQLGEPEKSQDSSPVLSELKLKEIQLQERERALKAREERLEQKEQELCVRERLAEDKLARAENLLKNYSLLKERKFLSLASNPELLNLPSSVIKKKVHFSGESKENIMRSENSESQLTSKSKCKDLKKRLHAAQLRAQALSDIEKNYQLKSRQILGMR

[8] = biological target: Mast/stem cell growth factor receptor Kit (Homo sapiens) (UniProt P10721); experiment: Inhibition of c-Kit at 1 uM; values are per cent of control
[9] = biological target: Protein kinase C alpha type (Homo sapiens) (UniProt P17252); experiment: Inhibition of PKCalpha at 0.1 uM; values are per cent of control
[10] = biological target: Serine/threonine-protein kinase MARK1 (Homo sapiens) (UniProt Q9P0L2); experiment: Inhibition of MARK1 at 1 uM; values are per cent of control
Serine/threonine-protein kinase MARK1 (Homo sapiens), sequence (Q9P0L2 whole entry, looked up): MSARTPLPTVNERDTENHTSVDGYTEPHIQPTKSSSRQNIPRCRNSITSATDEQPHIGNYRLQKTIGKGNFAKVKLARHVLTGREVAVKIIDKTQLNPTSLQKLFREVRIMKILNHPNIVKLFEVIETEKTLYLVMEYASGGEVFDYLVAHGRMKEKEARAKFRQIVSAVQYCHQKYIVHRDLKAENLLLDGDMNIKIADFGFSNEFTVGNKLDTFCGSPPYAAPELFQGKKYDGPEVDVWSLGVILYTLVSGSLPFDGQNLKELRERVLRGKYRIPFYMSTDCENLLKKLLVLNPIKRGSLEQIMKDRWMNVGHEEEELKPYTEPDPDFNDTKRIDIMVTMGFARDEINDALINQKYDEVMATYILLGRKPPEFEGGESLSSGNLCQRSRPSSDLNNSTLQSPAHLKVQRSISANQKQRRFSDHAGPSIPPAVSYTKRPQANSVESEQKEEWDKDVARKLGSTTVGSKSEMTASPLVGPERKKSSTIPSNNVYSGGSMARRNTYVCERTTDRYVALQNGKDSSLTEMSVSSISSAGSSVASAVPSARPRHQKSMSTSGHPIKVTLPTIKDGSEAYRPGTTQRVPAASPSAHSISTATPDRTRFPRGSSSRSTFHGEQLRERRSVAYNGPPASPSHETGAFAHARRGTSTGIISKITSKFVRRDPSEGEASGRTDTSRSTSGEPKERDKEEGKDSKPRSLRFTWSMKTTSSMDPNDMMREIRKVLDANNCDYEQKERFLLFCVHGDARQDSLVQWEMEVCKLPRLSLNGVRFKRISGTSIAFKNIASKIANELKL

Epidermal growth factor receptor (Homo sapiens), sequence (P00533 whole entry): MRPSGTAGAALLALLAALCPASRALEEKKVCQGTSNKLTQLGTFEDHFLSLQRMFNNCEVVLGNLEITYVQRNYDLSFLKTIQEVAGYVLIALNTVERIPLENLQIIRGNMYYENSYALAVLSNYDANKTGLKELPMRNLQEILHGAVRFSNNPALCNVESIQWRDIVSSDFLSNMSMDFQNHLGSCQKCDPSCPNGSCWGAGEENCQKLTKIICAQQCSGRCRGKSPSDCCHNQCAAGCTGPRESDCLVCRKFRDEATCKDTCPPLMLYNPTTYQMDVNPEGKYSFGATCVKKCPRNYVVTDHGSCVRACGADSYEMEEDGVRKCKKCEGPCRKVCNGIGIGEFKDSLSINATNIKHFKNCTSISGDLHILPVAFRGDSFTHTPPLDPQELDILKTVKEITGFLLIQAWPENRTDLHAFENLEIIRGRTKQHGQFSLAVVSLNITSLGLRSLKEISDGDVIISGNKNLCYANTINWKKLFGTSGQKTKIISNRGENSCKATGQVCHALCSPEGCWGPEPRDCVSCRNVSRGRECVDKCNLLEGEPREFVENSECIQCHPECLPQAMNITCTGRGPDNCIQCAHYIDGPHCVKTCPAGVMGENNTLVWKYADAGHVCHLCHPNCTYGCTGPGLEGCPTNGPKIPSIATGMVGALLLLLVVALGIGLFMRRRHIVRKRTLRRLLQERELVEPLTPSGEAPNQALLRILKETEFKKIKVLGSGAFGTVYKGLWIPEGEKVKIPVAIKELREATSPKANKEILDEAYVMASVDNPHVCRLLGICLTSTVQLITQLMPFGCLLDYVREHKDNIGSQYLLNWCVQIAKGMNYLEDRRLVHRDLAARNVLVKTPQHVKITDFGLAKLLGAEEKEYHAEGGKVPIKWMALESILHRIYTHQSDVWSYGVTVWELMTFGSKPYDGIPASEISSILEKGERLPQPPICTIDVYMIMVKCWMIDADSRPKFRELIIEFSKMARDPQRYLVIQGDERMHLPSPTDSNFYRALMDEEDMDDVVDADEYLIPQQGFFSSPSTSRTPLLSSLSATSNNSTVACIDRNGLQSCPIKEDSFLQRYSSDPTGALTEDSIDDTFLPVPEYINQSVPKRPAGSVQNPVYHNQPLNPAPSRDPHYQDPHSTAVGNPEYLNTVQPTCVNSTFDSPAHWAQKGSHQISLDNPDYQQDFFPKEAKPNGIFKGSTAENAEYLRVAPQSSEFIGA

residual activity [1] | inhibition [2] | inhibition [3] | residual activity [4] | residual activity [5] | inhibition [6] | residual activity [7] | residual activity [8] | residual activity [9] | residual activity [10] | SMILES
99% | 0% | 8% | 69% | 10% | 99% | 79% | 69% | 85% | 0% | Cc1ccc2cc(-c3n[nH]c4ccc(NC5CCNC5)cc34)[nH]c2c1 (stereo not given)
-8% | -2% | 5% | 95% | -4% | 97% | 91% | 122% | 77% | 21% | Cc1ccc2cc(-c3n[nH]c4ccc(NC5CCN(Cc6ccccc6)CC5)cc34)[nH]c2c1
